Assay outcomes (PubChem)
S100A4 MyoIIA: inhibitors of human S100A4 binding to myosin IIA peptide. inhibition, % at 10.7 µM. 360,000 compounds, 0.14% hits. S100A4/TAMRA-MyoIIA peptide fluorescence polarization. P26447;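 active = mean inhibition of at least 70% across replicates, with every replicate also reaching that level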
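incubation = readout 5 min after mixing, signal stable up to 60 min | system = S100A4 monomer protein | buffer or medium = HEPES pH 7.2 with CaCl2, KCl, NaCl, DTT, Triton | benchmarks = neutral control DMSO, positive control TFP | also added = fluorescent myosin IIA peptide, 5 nM | compound dosing = one concentration per compound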
F508del corr: CFTR F508del correction in bronchial cells | CFBE cells, YFP halide quenching; stimulated with forskolin plus potentiator P3; % fluorescence drop versus neutral controls | activity (quench increase), % at 7.58 µM | 350,000 compounds, 0.36% hits | AID 720511;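 active = mean added fluorescence quench of at least 8% versus neutral control, with both replicates also reaching 8%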;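 also: cells transiently co-express mutant CFTR-F508del with the halide-sensitive YFP; corrector assay measuring rescue of mutant channel to the surface after 24 h compound exposure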
dFosB activator: activators of mouse delta FosB homodimer. P13346. purified delta FosB, TAMRA-CDK5 oligo fluorescence polarization; percent of positive-control signal above neutral wells. activation, % at 25 µM. 340,000 compounds, 0.99% hits;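 active = mean activation above about 17%, with every replicate also reaching it, limit read from the data, passing the limit was not always enough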
Target sequence (P13346 whole entry, looked up): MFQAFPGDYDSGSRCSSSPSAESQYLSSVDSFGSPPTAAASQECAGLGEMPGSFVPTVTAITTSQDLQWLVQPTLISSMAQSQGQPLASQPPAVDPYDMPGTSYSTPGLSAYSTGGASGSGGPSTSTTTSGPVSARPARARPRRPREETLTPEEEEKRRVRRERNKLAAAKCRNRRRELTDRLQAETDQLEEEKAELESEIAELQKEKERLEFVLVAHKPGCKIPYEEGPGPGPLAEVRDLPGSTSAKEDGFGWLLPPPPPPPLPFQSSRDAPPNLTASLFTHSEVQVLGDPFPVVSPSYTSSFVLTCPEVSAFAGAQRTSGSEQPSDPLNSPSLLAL
FGF22 binding: shifts melting point of recombinant human FGF22; Q9HCT0; recombinant FGF22 thermal shift, SYPRO orange fluorescence; percent of sucrose octasulfate shift, DMSO zero; activity (Tm shift, normalised), % at 9.99 µM; 340,000 compounds, 1.5% hits; AID 651658;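 active = mean Tm shift, scaled 0 neutral to 100 positive control, at about 1.3% or above, every replicate too, limit read from the data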
Target sequence (Q9HCT0 whole entry, looked up): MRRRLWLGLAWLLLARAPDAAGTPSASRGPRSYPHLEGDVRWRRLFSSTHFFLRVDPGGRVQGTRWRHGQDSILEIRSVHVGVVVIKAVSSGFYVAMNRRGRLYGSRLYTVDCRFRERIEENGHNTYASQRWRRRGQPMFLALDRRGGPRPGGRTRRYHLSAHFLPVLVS
Hits are given with their value; . = inactive; / = not tested or not shown; ! = repeats disagree. The list is not random: actives were taken first. Their share in the collection is about 2.2%.

SMILES	S100A4 MyoIIA	F508del corr	dFosB activator	FGF22 binding
CCC(=O)N1CC(=O)N2[C@H](CO)[C@H](c3ccc(C#CC4CCCC4)cc3)[C@H]2C1	136	.	/	/
C[C@@H]1CN([C@H](C)CO)C(=O)Cc2cc(NS(=O)(=O)c3ccccc3)ccc2O[C@@H]1CN(C)Cc1ccccc1	79	.	/	.
CC(=O)CCC(=O)OCC(=O)Nc1ccc(SC(F)F)cc1	.	.	.	43
Brc1ccc2c(c1)-c1ccccc1C1=NCCN12	.	.	/	43
C[C@@H]1CN([C@@H](C)CO)C(=O)c2cc(-c3ccccc3F)cnc2O[C@@H]1CN(C)C(=O)c1cnccn1	.	.	/	.
CCCc1cc(=O)[nH]c(SCC(=O)Nc2ccc(C)cc2)n1	.	.	.	.
COc1ccc(NC(=O)N(C)C[C@H]2OCCCC[C@H](C)Oc3ccc(NC(=O)NC4CCCCC4)cc3C(=O)N([C@H](C)CO)C[C@H]2C)cc1	.	.	/	.
CC(=O)Nc1cccc(NC(=O)Nc2cccc(F)c2)c1	.	.	.	45
CN(CCOc1ccc(Cl)cc1)C(=O)c1cccc(S(=O)(=O)N2CCN(c3ccccc3)CC2)c1	.	8.6	.	.
COc1ccc(CN(C)C[C@@H]2OCCCC[C@@H](C)Oc3ccc(NS(=O)(=O)c4c(C)noc4C)cc3C(=O)N([C@H](C)CO)C[C@@H]2C)cc1	/	.	/	.
CCc1ccc2[nH]c3nc(SCc4nnc(-c5ccccc5)o4)nnc3c2c1	.	.	.	.
CC(C)OC(=O)c1cc(=O)[nH]c2ccccc12	/	/	.	/
COc1ccccc1-c1ccc2n(c1=O)C[C@@H]1[C@@H](CO)[C@H](C(=O)NC3CCC3)N(C(=O)C3CCC3)[C@H]21	.	/	/	.
C[C@H](CO)N1C[C@H](C)[C@H](CN(C)C)Oc2ccc(NS(=O)(=O)c3ccccc3)cc2CC1=O	95	.	/	.
Clc1ccc2c(c1)-c1ccccc1C1=NCCN12	.	8.3	/	.
COc1cc(/C=C2\SC(=S)N(C(C(=O)O)c3ccccc3)C2=O)ccc1O (configuration not stated)	.	.	23	/
CC(C)NC(=O)N(C)C[C@@H]1OCCCC[C@H](C)Oc2ccc(N(C)C)cc2C(=O)N([C@@H](C)CO)C[C@@H]1C	.	.	/	.
COc1ccccc1/C=C/C(=O)NCC(=O)N/N=C/c1ccc2c(c1)OCO2	.	.	.	.
COCC(=O)N(C)C[C@H]1Oc2ncc(C#C[C@@H](C)O)cc2C(=O)N([C@H](C)CO)C[C@H]1C	.	.	/	.
Cc1noc(C)c1NC(=O)NCC[C@H]1CC[C@@H](NC(=O)Cc2cccnc2)[C@H](CO)O1	.	.	/	.
c1csc(CNc2ncnc3ccc(-c4ccc5c(c4)OCO5)cc23)c1	.	.	.	44
CN(C)/C=N/c1nc2ncc(-c3ccc(Cl)cc3)c(/N=C/N(C)C)n2n1	.	.	.	43
CC(CC(=O)NCc1ccc(Cl)cc1)S(=O)(=O)c1ccc2c(c1)NC(=O)CO2 (configuration not stated)	.	.	.	.
NC(=O)C[N+]1(CC#CC(O)(c2ccccc2)c2ccccc2)CCCC1	.	.	.	4.0
Clc1ccc2c(NNc3ccccc3Cl)ccnc2c1	/	/	.	/
SMILES	S100A4 MyoIIA	F508del corr	dFosB activator	FGF22 binding
COc1cc(-c2nc3cccc(C)n3c2NCC2CCCO2)ccc1O (configuration not stated)	.	.	.	43
Cc1ccc(-c2nc(C)c(C(=O)O)s2)cc1	.	.	.	43
O=C(COC(=O)c1c[nH]c(=O)[nH]c1=O)Nc1ccccc1F	.	.	.	43.3
CCOc1ccc(C(C)C)cc1S(=O)(=O)N1CCOCC1	.	.	.	43
CCCNC(=O)N[C@@H]1C=C[C@H](CC(=O)N2CCN(C)CC2)O[C@H]1CO	.	.	/	.
CC(C)N1CCc2c(sc(NC(=O)c3ccc4ccccc4c3)c2C(N)=O)C1	.	.	.	.
COc1cccc(N2CCN(C(=O)CCCCCn3c(=S)[nH]c4cc5c(cc4c3=O)OCO5)CC2)c1	.	.	.	.
Cc1ccc(NS(=O)(=O)c2ccc(C(=O)NCC3CCCO3)cc2)cc1 (configuration not stated)	.	.	.	44
C/C=C/c1ccc(OCC(=O)Nc2ccc(C(N)=O)cc2)c(OC)c1	.	.	.	43.9
CC(C)CC(=O)Nc1ccc(C(=O)Cn2nc(C(=O)O)c3ccccc3c2=O)cc1	/	/	.	/
CCN(C(=O)COC(=O)c1cccc2ccccc12)c1c(N)n(Cc2ccccc2)c(=O)[nH]c1=O	.	18	.	.
Nc1nc(SCC(=O)Nc2cccc([N+](=O)[O-])c2)n[nH]1	.	.	.	.
COc1ccc(CSc2nnc(NC(C)=O)s2)cc1[N+](=O)[O-]	.	.	.	.
Clc1ccc2c(N/N=C/c3ccccc3Br)ccnc2c1	.	.	46	.
O=C(CNc1ccc2ccccc2c1)N/N=C/c1ccc(OC(=O)/C=C/c2ccco2)cc1	.	.	.	44
C[C@H](CO)N1C[C@H](C)[C@H](CN(C)C(=O)CCC(F)(F)F)OCCCC[C@H](C)Oc2ccc(NC(=O)c3ccccc3)cc2C1=O	.	.	/	.
COC(CNC(=O)[C@H](Cc1ccccc1)N1Cc2ccccc2C1=O)OC	.	8.5	.	.
Cc1cccc(NC(=S)NC(=O)c2oc3ccccc3c2C)n1	.	.	.	43.2
CCN(C(=O)CSc1nc(-c2cccs2)nc2ccccc12)C1CCS(=O)(=O)C1 (configuration not stated)	.	.	.	.
Cc1ccc(NS(=O)(=O)c2ccc(C(=O)NNC(=O)c3ccccc3O)cc2)cc1	.	.	.	.
Cc1ccc(S(=O)(=O)N2CC[C@H]3[C@@H](CO)N(C)c4ccc(-c5cccc(C#N)c5)cc4[C@H]32)cc1	.	.	/	.
COc1ccc(NC(=O)c2ccc(-c3ccc([N+](=O)[O-])cc3)o2)cc1OC	.	/	.	.
